Series [1] concerns Penicillium digitatum. The experiment in a line: Fungicidal activity against Penicillium digitatum infected Valenica oranges assessed as fruit weight loss at 400 mg/L treated for 1 min at 40 degC postharvest at 20 hr after fungal conidial inoculation measured after 7 days of storage at 17 degC in presence of 1% SBC (water Rvb = 4.49%). In kind it is functional.
The subject of series [2] is Fruit. The experiment in a line: Total drug residues in Citrus sinensis cvs. Salustiana (Salustiana oranges) fruit at 600 mg/L treated for 3 min at 20 degC postharvest measured after overnight incubation at 17 degC by GC analysis. The format is ADME. As to conditions: 0.05 h. A digest of the protocol:
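'Salustiana' oranges were water-washed, dried, dipped, then dried overnight at 17 °C in the dark. Unextracted fruit were used for total residues. Peel from five oranges was frozen at -18 °C. 5 g homogenized peel was extracted with 10 mL ethyl acetate/hexane (1/1) plus 2 g NaCl, shaken 30 min, then 1 mL of organic layer was dried under N2, redissolved in acetone, and run by GC without cleanup. Results are on a whole-fruit basis.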

In series [3] the test system is Cuticular wax. Description: Drug residues in Citrus sinensis cvs. Salustiana (Salustiana oranges) cuticular wax at 600 mg/L treated for 3 min at 20 degC postharvest measured after overnight incubation at 17 degC by GC analysis. In kind it is ADME. To be noted: 0.05 h. In short, it runs like this:
(§1)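 'Salustiana' oranges were washed with water and air-dried. They were dipped 1 or 3 min in TBZ 600 mg/L at 20 or 50 °C, or 1 min in TBZ 600 mg/L plus 2% SBC at 20 °C, then dried overnight at 17 °C in the dark. Surface residue was taken by water extraction and wax residue by chloroform extraction. Inner residue was measured in fruit after both extractions. Extracts were dried under N2, taken up in acetone and analysed by GC. Values are mg/kg on a whole-fruit basis.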

Series [4] has as its system Penicillium digitatum. The experiment in a line: Fungicidal activity against Penicillium digitatum infected Valenica oranges assessed as fruit weight loss at 400 mg/L treated for 1 min at 40 degC postharvest at 20 hr after fungal conidial inoculation measured after 14 days of storage at 17 degC in presence of 1% SBC (water Rvb = 8.68%). The format is functional.
Series [5] deals with Penicillium digitatum. The experiment in a line: Fungicidal activity against TBZ-resistant Penicillium digitatum infected Nova mandarins assessed as postharvest green mold incidence at 600 mg/L treated for 1 min at 20 degC at 20 hr after fungal conidial inoculation measured after 5 days of storage at 20 degC in presence of 2% SBC (water Rvb = 61.7%). In kind it is functional.

For series [6], the system named is Fruit. The experiment in a line: Drug residues in Citrus sinensis cvs. Valencia late (Valencia oranges) at 600 mg/L treated for 1 min at 20 degC postharvest measured after 10 days of storage at 17 degC in presence of 1% SBC by GC analysis. The format is ADME. In short, it runs like this: (§2)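 'Valencia' oranges were dipped 1 min in TBZ at 600 mg/L (20 °C, ±0.5, 1 or 2% wt/vol SBC), 400 mg/L (40 °C, ±SBC) or 200 mg/L (50 °C, alone), then air-dried. They were sampled at 0, 10 and 20 days at 17 °C. Peel of five fruit was frozen, and 5 g of homogenate was extracted with ethyl acetate/hexane (1/1) plus NaCl. The extract was dried under N2, taken up in acetone and analysed by GC. Results are mg/kg on a whole-fruit basis.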

Series [7] relates to Penicillium digitatum. The experiment in a line: Fungicidal activity against TBZ-sensitive Penicillium digitatum infected Valencia oranges assessed as postharvest green mold incidence at 400 mg/L treated for 1 min at 40 degC at 20 hr after fungal conidial inoculation measured after 7 days of storage at 20 degC in presence of 1% SBC (water Rvb = 29.2%). The format is functional. In short, it runs like this:
(§3)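 Fruit were surface-disinfected in 1 g/L hypochlorite for 30 s, rinsed, dried, then wounded twice equatorially (2 mm × 2 mm rod). Inoculation was a 1 min dip in P. digitatum conidia, 1 × 10^5 conidia/mL final. Fruit were held 20 h at 20 °C and 90% RH, dipped 1 min (SBC wt/vol), and air-dried. Storage was 20 °C, 90% RH. Decay incidence (% fruit with lesions) was scored at 5 d for mandarins and 7 d for oranges. Three replicates of 40 fruit were used; arcsin-transformed data were compared by LSD, p ≤ 0.05.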

Series [8] relates to Penicillium digitatum. Description: Fungicidal activity against TBZ-sensitive Penicillium digitatum infected Valencia oranges assessed as postharvest green mold incidence at 600 mg/L treated for 1 min at 20 degC at 20 hr after fungal conidial inoculation measured after 7 days of storage at 20 degC in presence of 1% SBC (water Rvb = 30.8%). In kind it is functional. A digest of the protocol:
as §3

Series [9] has as its system Penicillium digitatum. Description: Fungicidal activity against Penicillium digitatum infected Valenica oranges assessed as fruit weight loss at 600 mg/L treated for 1 min at 20 degC postharvest at 20 hr after fungal conidial inoculation measured after 7 days of storage at 17 degC (water Rvb = 3.13%). In kind it is functional.
The subject of series [10] is Penicillium digitatum. Description: Fungicidal activity against TBZ-resistant Penicillium digitatum infected Nova mandarins assessed as postharvest green mold incidence at 400 mg/L treated for 1 min at 40 degC at 20 hr after fungal conidial inoculation measured after 5 days of storage at 20 degC in presence of 2% SBC (water Rvb = 61.7%). In kind it is functional.
For series [11], the system named is Fruit. Description: Drug residues in Citrus sinensis cvs. Valencia late (Valencia oranges) at 600 mg/L treated for 1 min at 20 degC postharvest measured immediately post-drug treatment in presence of 2% SBC by GC analysis. In kind it is ADME. In short, it runs like this:
as §2

For a further series, the system named is Inner fruit. Description: Drug residues in Citrus sinensis cvs. Salustiana (Salustiana oranges) inner fruit at 600 mg/L treated for 1 min at 20 degC postharvest measured after overnight incubation at 17 degC in presence of 2% SBC by GC analysis. In kind it is ADME. A digest of the protocol: as §1
The subject of series [12] is Penicillium digitatum. Description: Fungicidal activity against Penicillium digitatum infected Valenica oranges assessed as fruit weight loss at 400 mg/L treated for 1 min at 40 degC postharvest at 20 hr after fungal conidial inoculation measured after 7 days of storage at 17 degC in presence of 2% SBC (water Rvb = 4.70%). The format is functional.
The subject of series [13] is Penicillium digitatum. The experiment in a line: Fungicidal activity against TBZ-sensitive Penicillium digitatum infected Valencia oranges assessed as postharvest green mold incidence at 600 mg/L treated for 1 min at 20 degC at 20 hr after fungal conidial inoculation measured after 7 days of storage at 20 degC (water Rvb = 92.5%). The format is functional.
In series [14] the test system is Penicillium digitatum. Description: Fungicidal activity against Penicillium digitatum infected Valenica oranges assessed as fruit weight loss at 400 mg/L treated for 1 min at 40 degC postharvest at 20 hr after fungal conidial inoculation measured after 21 days of storage at 17 degC (water Rvb = 8.83%). The format is functional.
Series [15] relates to Penicillium digitatum. The experiment in a line: Fungicidal activity against TBZ-resistant Penicillium digitatum infected Valencia oranges assessed as postharvest green mold incidence at 600 mg/L treated for 1 min at 20 degC at 20 hr after fungal conidial inoculation measured after 7 days of storage at 20 degC (water Rvb = 96.7%). In kind it is functional.
Series [16] concerns Penicillium digitatum. The experiment in a line: Fungicidal activity against TBZ-resistant Penicillium digitatum infected Valencia oranges assessed as postharvest green mold incidence at 600 mg/L treated for 1 min at 20 degC at 20 hr after fungal conidial inoculation measured after 7 days of storage at 20 degC in presence of 0.5% SBC (water Rvb = 85.8%). The format is functional.

Series [17] has as its system Cuticular wax. The experiment in a line: Drug residues in Citrus sinensis cvs. Salustiana (Salustiana oranges) cuticular wax at 600 mg/L treated for 1 min at 20 degC postharvest measured after overnight incubation at 17 degC by GC analysis. The format is ADME. In short, it runs like this:
as §1

For the compound `c1ccc2[nH]c(-c3cscn3)nc2c1` [THIABENDAZOLE], the Activity was 3.98% with Penicillium digitatum [1]; 8.11% with Penicillium digitatum [4]; 40% in the series with Penicillium digitatum [5]; 5% in the series with Penicillium digitatum [7]; 9.2% in the series with Penicillium digitatum [8]; 3.59% in the series on Penicillium digitatum [9]. Further, the Activity with Penicillium digitatum [10] came to 23.3%; in the series on Penicillium digitatum [12], 4.55%; in the series with Penicillium digitatum [13] it was 31.7%; with Penicillium digitatum [14] it was 8.96%; in the series on Penicillium digitatum [15] it was 78.3%; in the series on Penicillium digitatum [16], 38.3%. The Drug uptake with Fruit [2] worked out at 1.1 mg/kg; in the series on Cuticular wax [3], 0.11 mg/kg; in the series on Fruit [6], 1.45 mg/kg; with Fruit [11] it was 1.22 mg/kg; with Inner fruit, 0.01 mg/kg; with Cuticular wax [17], 0.17 mg/kg.

The values are drawn from ChEMBL document CHEMBL3045217, “Factors affecting the synergy of thiabendazole, sodium bicarbonate, and heat to control postharvest green mold of citrus fruit” (J Agric Food Chem, 2008).
